Test results from ChEMBL document CHEMBL4680066, “Deacylcortivazol-like pyrazole regioisomers reveal a more accommodating expanded binding pocket for the glucocorticoid receptor” (RSC Med Chem, 2021).

These compounds were tested against T1, Glucocorticoid receptor (Homo sapiens, UniProt P04150) (assay: Induction of translocation of human glucocorticoid receptor expressed in HEK293T cells transduced with lentiviral vector expressing H2B-mCherry and GFP-GR assessed as effective dissociation constant measured every 130 sec for 22 mins by fluorescence imaging analysis). Settings: hek293t; call rule not given here.
T1 sequence (P04150 whole entry): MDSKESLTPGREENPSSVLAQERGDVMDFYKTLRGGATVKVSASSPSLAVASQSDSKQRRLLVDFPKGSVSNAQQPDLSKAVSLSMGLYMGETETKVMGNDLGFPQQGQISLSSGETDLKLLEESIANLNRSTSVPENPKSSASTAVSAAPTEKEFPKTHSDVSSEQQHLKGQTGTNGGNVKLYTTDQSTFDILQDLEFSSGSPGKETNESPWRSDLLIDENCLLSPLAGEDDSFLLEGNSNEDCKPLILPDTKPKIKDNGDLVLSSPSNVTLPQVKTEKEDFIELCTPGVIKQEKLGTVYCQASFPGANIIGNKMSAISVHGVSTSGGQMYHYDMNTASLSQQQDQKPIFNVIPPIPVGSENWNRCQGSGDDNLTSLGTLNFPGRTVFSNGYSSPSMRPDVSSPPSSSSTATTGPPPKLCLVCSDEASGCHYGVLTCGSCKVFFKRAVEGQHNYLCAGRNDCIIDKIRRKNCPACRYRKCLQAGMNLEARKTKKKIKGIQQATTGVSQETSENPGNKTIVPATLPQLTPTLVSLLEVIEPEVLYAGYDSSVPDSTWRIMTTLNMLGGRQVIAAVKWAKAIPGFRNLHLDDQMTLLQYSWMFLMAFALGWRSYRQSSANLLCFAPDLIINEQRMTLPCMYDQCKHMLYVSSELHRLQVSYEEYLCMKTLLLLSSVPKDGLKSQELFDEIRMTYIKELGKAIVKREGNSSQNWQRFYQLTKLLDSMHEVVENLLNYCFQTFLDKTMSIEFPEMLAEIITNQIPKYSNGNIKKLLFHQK
Type: cell-based

SMILES	Kd
COc1cccc(-n2cc3c(n2)C=C2CC[C@@H]4[C@H]([C@@H](O)C[C@@]5(C)[C@H]4CC[C@]5(O)C(=O)CO)[C@@]2(C)C3)c1	Not Active

Same assay, conditions: read-out: Kd

SMILES	Kd [nM]
Cc1ccc(-n2cc3c(n2)C=C2CC[C@@H]4[C@H]([C@@H](O)C[C@@]5(C)[C@H]4CC[C@]5(O)C(=O)CO)[C@@]2(C)C3)cc1	883
C[C@]12Cc3cn(-c4ccccc4)nc3C=C1CC[C@@H]1[C@@H]2[C@@H](O)C[C@@]2(C)[C@H]1CC[C@]2(O)C(=O)CO	2.2
C[C@]12Cc3cnn(-c4ccccc4)c3C=C1CC[C@@H]1[C@@H]2[C@@H](O)C[C@@]2(C)[C@H]1CC[C@]2(O)C(=O)CO	2.2
C[C@]12Cc3cn(-c4ccc(F)cc4)nc3C=C1CC[C@@H]1[C@@H]2[C@@H](O)C[C@@]2(C)[C@H]1CC[C@]2(O)C(=O)CO	138
CCCCCCn1ncc2c1C=C1CC[C@@H]3[C@H]([C@@H](O)C[C@@]4(C)[C@H]3CC[C@]4(O)C(=O)CO)[C@@]1(C)C2	9
C[C@]12Cc3cnn(-c4ccc(F)cc4)c3C=C1CC[C@@H]1[C@@H]2[C@@H](O)C[C@@]2(C)[C@H]1CC[C@]2(O)C(=O)CO	2.6

Each compound was assayed on REH (assay: Cytotoxicity against human REH cells overexpressing GR assessed as reduction in cell viability measured after 3 days by resazurin based assay). Settings: Homo sapiens, REH, 72 h; read-out: EC50.
Type: functional
Outline: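 REH B-ALL cells (naturally GR-null) were lentivirally infected with GFP-T2A-GR, and the top 10% GFP sorted population was used. Cells grown in RPMI + 10% FBS, seeded at 9,000 cells/well in 384-well format. DMSO serial dilutions (2500 µM to 0.01 µM stocks) were diluted 1:500 and then added 1:1, giving 0.1% final DMSO. Exposure 72 h. Read-out: PrestoBlue fluorescence (Ex 560/Em 590), normalized to DMSO-only wells. EC50 by 4-parameter fit per replicate, at least 6 replicates.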

SMILES	EC50 [nM]
Cc1ccc(-n2cc3c(n2)C=C2CC[C@@H]4[C@H]([C@@H](O)C[C@@]5(C)[C@H]4CC[C@]5(O)C(=O)CO)[C@@]2(C)C3)cc1	7270
C[C@]12Cc3cn(-c4ccccc4)nc3C=C1CC[C@@H]1[C@@H]2[C@@H](O)C[C@@]2(C)[C@H]1CC[C@]2(O)C(=O)CO	1.3
C[C@]12Cc3cnn(-c4ccccc4)c3C=C1CC[C@@H]1[C@@H]2[C@@H](O)C[C@@]2(C)[C@H]1CC[C@]2(O)C(=O)CO	2.3
COc1cccc(-n2ncc3c2C=C2CC[C@@H]4[C@H]([C@@H](O)C[C@@]5(C)[C@H]4CC[C@]5(O)C(=O)CO)[C@@]2(C)C3)c1	346
C[C@]12Cc3cn(-c4ccc(F)cc4)nc3C=C1CC[C@@H]1[C@@H]2[C@@H](O)C[C@@]2(C)[C@H]1CC[C@]2(O)C(=O)CO	225
CCCCCCn1ncc2c1C=C1CC[C@@H]3[C@H]([C@@H](O)C[C@@]4(C)[C@H]3CC[C@]4(O)C(=O)CO)[C@@]1(C)C2	27
C[C@@H]1C[C@H]2[C@@H]3CCC4=CC(=O)C=C[C@]4(C)[C@@]3(F)[C@@H](O)C[C@]2(C)[C@@]1(O)C(=O)CO [DEXAMETHASONE]	6.7
C[C@]12Cc3cnn(-c4ccc(F)cc4)c3C=C1CC[C@@H]1[C@@H]2[C@@H](O)C[C@@]2(C)[C@H]1CC[C@]2(O)C(=O)CO	1.4

Same assay, conditions: reh

SMILES	EC50
CCCCCCn1cc2c(n1)C=C1CC[C@@H]3[C@H]([C@@H](O)C[C@@]4(C)[C@H]3CC[C@]4(O)C(=O)CO)[C@@]1(C)C2	Not Active

These compounds were tested against T2, Glucocorticoid receptor (Homo sapiens) (UniProt P04150). Settings: HEK293T, filed as modulator, time 22.0 min.
T2 sequence (whole entry): T1 sequence (P04150 whole entry)

SMILES	T1/2 [min]
C[C@]12Cc3cn(-c4ccccc4)nc3C=C1CC[C@@H]1[C@@H]2[C@@H](O)C[C@@]2(C)[C@H]1CC[C@]2(O)C(=O)CO	2.63
C[C@]12Cc3cnn(-c4ccccc4)c3C=C1CC[C@@H]1[C@@H]2[C@@H](O)C[C@@]2(C)[C@H]1CC[C@]2(O)C(=O)CO	2.67
COc1cccc(-n2ncc3c2C=C2CC[C@@H]4[C@H]([C@@H](O)C[C@@]5(C)[C@H]4CC[C@]5(O)C(=O)CO)[C@@]2(C)C3)c1	4.17
C[C@]12Cc3cn(-c4ccc(F)cc4)nc3C=C1CC[C@@H]1[C@@H]2[C@@H](O)C[C@@]2(C)[C@H]1CC[C@]2(O)C(=O)CO	4.33
CCCCCCn1ncc2c1C=C1CC[C@@H]3[C@H]([C@@H](O)C[C@@]4(C)[C@H]3CC[C@]4(O)C(=O)CO)[C@@]1(C)C2	2.1
C[C@]12Cc3cnn(-c4ccc(F)cc4)c3C=C1CC[C@@H]1[C@@H]2[C@@H](O)C[C@@]2(C)[C@H]1CC[C@]2(O)C(=O)CO	2.2
